In ChEMBL document CHEMBL4406822, “Neuroactive Steroid N-Methyl-d-aspartate Receptor Positive Allosteric Modulators: Synthesis, SAR, and Pharmacological Activity” (J Med Chem, 2019):
Activity calls are given as the source filed them. The rule behind the calls is not given here.

Assays:
[1] = target: T1, Glutamate NMDA receptor; GRIN1/GRIN2A (Homo sapiens, UniProt Q05586+Q12879); test: Positive allosteric modulation of recombinant human GluN1/GluN2A receptor stably expressed in HEK293 cells assessed as increase in glycine/L-glutamate-induced channel current at -70 mV holding potential by IonWork […] method; format: cell-based
How it was run: (§1)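 Stable HEK293 lines expressing GluN1/GluN2A or GluN1/GluN2B, measured by automated whole-cell patch clamp (Ionworks Barracuda). Cells were held at -70 mV and stepped to -45 mV during agonist application (EC20 L-glutamate plus 50 µM glycine). The test article was first pre-applied alone for 5 min, then co-applied with agonist to record potentiation. Concentration-response percent potentiation gave EC50 and Emax.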

[2] = target: T1, Glutamate NMDA receptor; GRIN1/GRIN2A; test: Positive allosteric modulation of recombinant human GluN1/GluN2A receptor stably expressed in HEK293 cells assessed as increase in glycine/L-glutamate-induced channel current at -70 mV holding potential by IonWork […] method relative to control; format: cell-based; how it was run: as §1
[3] = target: T2, Glutamate NMDA receptor; GRIN1/GRIN2B (Homo sapiens, UniProt Q05586+Q13224); test: Positive allosteric modulation of recombinant human GluN1/GluN2B receptor stably expressed in HEK293 cells assessed as increase in glycine/L-glutamate-induced channel current at -70 mV holding potential by IonWork […] method; format: cell-based; how it was run: as §1
[4] = Stability in human liver microsomes; format: ADME, Microsome; settings: read-out: Stability
[5] = Stability in rat liver microsomes; format: ADME, Microsome; settings: read-out: Stability
[6] = target: T2, Glutamate NMDA receptor; GRIN1/GRIN2B; test: Positive allosteric modulation of recombinant human GluN1/GluN2B receptor stably expressed in HEK293 cells assessed as increase in glycine/L-glutamate-induced channel current at -70 mV holding potential by IonWork whole cell patch clamp method relative to control
[7] = Clearance in iv dosed rat; format: ADME, organism-based; settings: in vivo
[8] = Volume of distribution at steady state in rat; format: ADME; settings: in vivo, read-out: Vdss
[9] = Half life in rat; format: ADME; settings: in vivo
[10] = Oral bioavailability in rat; format: ADME, organism-based; settings: in vivo
[11] = Ratio of drug level in Sprague-Dawley rat brain to plasma at 10 mg/kg, ip measured after 1 hr; format: ADME, organism-based; settings: brain and plasma, read-out: BPR
[12] = target: T1, Glutamate NMDA receptor; GRIN1/GRIN2A; test: Potency index, ratio of 24(S)-hydroxycholesterol EC50 to test compound EC50 for positive allosteric modulation of recombinant human GluN1/GluN2A receptor stably expressed in HEK293 cells; format: cell-based
[13] = target: T2, Glutamate NMDA receptor; GRIN1/GRIN2B; test: Potency index, ratio of 24(S)-hydroxycholesterol EC50 to test compound EC50 for positive allosteric modulation of recombinant human GluN1/GluN2B receptor stably expressed in HEK293 cells; format: cell-based
[14] = tested on: Hippocampus; test: Induction of synaptic plasticity in postnatal 60 to 90 day rat brain hippocampal slice assessed as change in theta burst stimulaiton-induced field potential potentiation at 1 uM treated 20 mins prior to theta burst stimulation by electrophysiological method; format: functional, tissue-based
[15] = tested on: Hippocampus; test: Induction of synaptic plasticity in postnatal 120 to 150 day rat brain hippocampal slice assessed as stimulation of theta burst stimulaiton-induced field potential potentiation at 1 uM treated 20 mins prior to theta burst stimulation and measured after 60 mins by electrophysiological method; format: functional, tissue-based
[16] = Ratio of drug level in Sprague-Dawley rat brain to plasma at 2.5 mg/kg, iv measured after 1 hr; format: ADME, organism-based; settings: brain and plasma, read-out: BPR

SMILES | EC50 [1] [nM] | Emax [2] [%] | EC50 [3] [nM] | microsomal CLint [4] [µL/min/mg] | microsomal CLint [5] [µL/min/mg] | Emax [6] [%] | clearance [7] [mL/min/kg] | Vd [8] [L/kg] | half-life [9] [h] | bioavailability [10] [%] | Kp at 1 h [11] | Ratio EC50 [12] | Ratio EC50 [13] | Activity [14] | Activity [15] | Kp at 1 h [16]
CC(C)[C@H](O)CC[C@@H](C)[C@H]1CC[C@H]2[C@@H]3CC=C4C[C@@H](O)CC[C@]4(C)[C@H]3CC[C@]12C | 37 | 220 | 55 | 28 | 93 | 140 | – | – | – | – | – | – | – | – | – | –
C[C@H](CC[C@H](O)C1CCC1)[C@H]1CC[C@H]2[C@@H]3CC=C4C[C@@](C)(O)CC[C@]4(C)[C@H]3CC[C@]12C | 120 | 300 | 120 | < 10 | 31 | 530 | – | – | – | – | – | – | – | – | – | –
CC(C)[C@H](O)CC[C@@H](C)[C@H]1CC[C@H]2[C@@H]3CC=C4C[C@@](C)(O)CC[C@]4(C)[C@H]3CC[C@]12C | 120 | 200 | 190 | < 10 | 11 | 230 | 38.3 | 3.1 | 2.2 | 25 | 0.8 | – | – | – | – | –
C[C@H](CCC1(O)CC1)[C@H]1CC[C@H]2[C@@H]3CC=C4C[C@@H](O)CC[C@]4(C)[C@H]3CC[C@]12C | 900 | 280 | 310 | 10 | 35 | 280 | – | – | – | – | – | – | – | – | – | –
C[C@H](CC(C)(C)O)[C@H]1CC[C@H]2[C@@H]3CC=C4C[C@@H](O)CC[C@]4(C)[C@H]3CC[C@]12C | > 10000 | – | > 10000 | 18 | 63 | – | – | – | – | – | – | – | – | – | – | –
C[C@H](CCC(C)(C)O)[C@H]1CC[C@H]2[C@@H]3CC=C4C[C@](C)(O)CC[C@]4(C)[C@H]3CC[C@]12C | > 10000 | – | 3900 | – | – | 160 | – | – | – | – | – | – | – | – | – | –
C[C@H](CC[C@H](O)C(F)(F)F)[C@H]1CC[C@H]2[C@@H]3CC=C4C[C@@](C)(O)CC[C@]4(C)[C@H]3CC[C@]12C | 220 | 260 | 110 | 4 | 12 | 170 | – | – | – | – | – | – | – | – | – | –
CC(O)CC[C@@H](C)[C@H]1CC[C@H]2[C@@H]3CC=C4C[C@@H](O)CC[C@]4(C)[C@H]3CC[C@]12C (some centres undefined) | 320 | 150 | 140 | 7 | 17 | 180 | – | – | – | – | – | – | – | – | – | –
COC(C)(C)CC[C@@H](C)[C@H]1CC[C@H]2[C@@H]3CC=C4C[C@@](C)(O)CC[C@]4(C)[C@H]3CC[C@]12C | > 10000 | – | > 10000 | – | – | – | – | – | – | – | – | – | – | – | – | –
CC(C)[C@@H](O)CC[C@@H](C)[C@H]1CC[C@H]2[C@@H]3CC=C4C[C@@](C)(O)CC[C@]4(C)[C@H]3CC[C@]12C | 33 | 200 | 13 | < 10 | 28 | 230 | 51.7 | 3.7 | 1.6 | 15 | 1.3 | 4 | > 10 | – | – | –
C[C@H](CCC1(O)CC1)[C@H]1CC[C@H]2[C@@H]3CC=C4C[C@@](C)(O)CC[C@]4(C)[C@H]3CC[C@]12C | 80 | 300 | 410 | 6 | 23 | 180 | – | – | – | – | – | – | – | – | – | –
C[C@H](O)CC[C@@H](C)[C@H]1CC[C@H]2[C@@H]3CC=C4C[C@@](C)(O)CC[C@]4(C)[C@H]3CC[C@]12C | > 10000 | – | 3000 | < 10 | 56 | 50 | – | – | – | – | – | – | – | – | – | –
C[C@H](CCCO)[C@H]1CC[C@H]2[C@@H]3CC=C4C[C@@H](O)CC[C@]4(C)[C@H]3CC[C@]12C | 3000 | 290 | > 10000 | 13 | 25 | – | – | – | – | – | – | – | – | – | – | –
C[C@H](CC[C@@H](O)C1CCC1)[C@H]1CC[C@H]2[C@@H]3CC=C4C[C@@](C)(O)CC[C@]4(C)[C@H]3CC[C@]12C | 270 | 250 | 270 | < 10 | 25 | 410 | 88.3 | 2.9 | 0.84 | 18 | – | – | – | – | – | –
C[C@H](CCCC(C)(C)O)[C@H]1CC[C@H]2[C@@H]3CC=C4C[C@@H](O)CC[C@]4(C)[C@H]3CC[C@]12C | > 10000 | – | > 10000 | 23 | 31 | 67 | 41.7 | 1.2 | 0.38 | 6 | – | – | – | – | – | –
C[C@H](CC[C@@H](C)O)[C@H]1CC[C@H]2[C@@H]3CC=C4C[C@@](C)(O)CC[C@]4(C)[C@H]3CC[C@]12C | > 10000 | – | > 10000 | 11 | 67 | – | – | – | – | – | – | – | – | – | – | –
CC(C)(O)CCC[C@H]1CC[C@H]2[C@@H]3CC=C4C[C@@](C)(O)CC[C@]4(C)[C@H]3CC[C@]12C | 550 | 120 | 160 | – | – | 120 | – | – | – | – | – | – | – | – | – | –
CC[C@H](O)CC[C@@H](C)[C@H]1CC[C@H]2[C@@H]3CC=C4C[C@@](C)(O)CC[C@]4(C)[C@H]3CC[C@]12C | 100 | 250 | 84 | 15 | 10 | 160 | – | – | – | – | – | – | – | – | – | –
C[C@H](CC[C@H](O)C1CC1)[C@H]1CC[C@H]2[C@@H]3CC=C4C[C@@](C)(O)CC[C@]4(C)[C@H]3CC[C@]12C | 320 | 230 | 170 | < 10 | 28 | 150 | – | – | – | – | – | – | – | – | – | –
C[C@H](CC[C@@H](O)C1CC1)[C@H]1CC[C@H]2[C@@H]3CC=C4C[C@@](C)(O)CC[C@]4(C)[C@H]3CC[C@]12C | 77 | 220 | 190 | 10 | 20 | 280 | 68.3 | 4.4 | 1.8 | – | 3.2 | – | – | – | – | –
C[C@H](CCC(C)(C)O)[C@H]1CC[C@H]2[C@@H]3CC=C4C[C@@H](O)CC[C@]4(C)[C@H]3CC[C@]12C | 180 | 110 | 410 | 10 | 30 | 140 | – | – | – | – | – | – | – | inactive | Active | –
C[C@@H]([C@H]1CC[C@H]2[C@@H]3CC=C4C[C@@H](O)CC[C@]4(C)[C@H]3CC[C@]12C)C(C)(C)O | > 10000 | – | > 10000 | 6 | 48 | – | – | – | – | – | – | – | – | – | – | –
CC[C@@H](O)CC[C@@H](C)[C@H]1CC[C@H]2[C@@H]3CC=C4C[C@@](C)(O)CC[C@]4(C)[C@H]3CC[C@]12C | 420 | 220 | 30 | < 10 | 25 | 130 | – | – | – | – | – | – | – | – | – | –
C[C@@H](CCC(C)(C)O)[C@H]1CC[C@H]2[C@@H]3CC=C4C[C@@](C)(O)CC[C@]4(C)[C@H]3CC[C@]12C | > 10000 | – | > 10000 | – | – | – | – | – | – | – | – | – | – | – | – | –
C[C@H](CC[C@@H](O)C(F)(F)F)[C@H]1CC[C@H]2[C@@H]3CC=C4C[C@@](C)(O)CC[C@]4(C)[C@H]3CC[C@]12C | 30 | 150 | 310 | 3 | 9 | 230 | 31.7 | 2.8 | 1.9 | 70 | – | – | – | – | – | 1
